The campaign covered roughly 340,000 compounds. About 1,100 (0.32%) were called active.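 The calls were made as follows: active = inhibition above a set limit, near 3 SD of compounds lacking own fluorescence (cut at about 54% in these data); inactive = the rest.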 Many of the other results were omitted from the sample, so actives are more common in it than they were.
system: beta-arrestin 1 C-terminal peptide binding to AP2 beta2-adaptin appendage (human); test: inhibitors of beta-arrestin/AP2 binding, primary screen, biochemical, GPCR trafficking, flow cytometry (AID 504490); conditions: FITC-arrestin peptide / GST-AP2 beads, at 10 µM, stronger effect = higher value, AP2 beta2 appendage carries R879A mutation;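 also: plate controls were DMSO wells for no effect and 5 µM unlabelled arrestin peptide for full effect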
Procedure, shortened: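 Assay system: GST-AP2 R879A bound to glutathione beads, E. coli-expressed; Medium: PBS with 0.05% Tween 20 and 0.1% BSA; Also added: fluorescein-tagged arrestin peptide at 50 nM final; Timing: 12 min plus 1 h, RT; Measured by: flow cytometry, FL1 (488/535 nm); Evaluation: percent drop in bead-associated FITC signal.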

Q: Which inhibition does the source give for `CCN1C[C@@H]2[C@@H]3C(=O)N(Cc4ccccc4)C(=O)[C@@H]3[C@](Cc3ccccc3)(C(=O)OC)N2C1=NC1CCCCC1` here?
A: The inhibition was 4.73% (inactive).

Q: With `N#CCCN(C(=O)COC(=O)c1ccc(S(=O)(=O)N2CCCCCC2)cc1)c1ccccc1` as the compound, how does the inhibition read?
A: The inhibition was -3.59% (inactive).

Q: For `O=C(NCCN1CCOC1=O)C1CCC(=O)N(CCc2ccc(Cl)cc2)C1` (centres undefined), which inhibition is on record?
A: Its inhibition is -10.1% (inactive).

Q: How did the inhibition turn out when `COc1ccc(CCNc2ncnc3c2nnn3Cc2ccccc2)cc1` was run?
A: The inhibition was 56% (active).

Q: With `CC(NCCc1ccc(S(N)(=O)=O)cc1)C(=O)NCc1ccccc1` (centres undefined) as the compound, how does the inhibition read?
A: The inhibition was 57.4% (active).

Q: `Cc1cc(C)cc(C(=O)NC(=S)Nc2ccc3[nH]c(=O)[nH]c3c2)c1` was tested. Which inhibition did it give?
A: Its inhibition is 10.9% (inactive).

Q: Which inhibition does the source give for `Cc1ccc(NS(=O)(=O)c2cn(C)c(=O)n(C)c2=O)c(C)c1` here?
A: Its inhibition is -3.22% (inactive).

Q: How did the inhibition turn out when `CCOc1ccc(/C=N/OCC(=O)NCc2cccs2)cc1` was run?
A: The inhibition was -13.4% (inactive).

Q: For `CC(C)Nc1ncnc2c1nnn2Cc1ccccc1`, which inhibition is on record?
A: The inhibition was -0.65% (inactive).

Q: With `COc1ccc(C(=O)Nc2ccc(-n3nncc3C(C)(C)C)cc2)cc1` as the compound, how does the inhibition read?
A: The inhibition was -18.4% (inactive).

Q: For `COC(=O)CN1C(=O)[C@H]2[C@@H](/C=C/c3ccccc3)N3C(=O)CN(Cc4ccccc4)C(=O)[C@@]3(Cc3ccccc3)[C@H]2C1=O`, which inhibition is on record?
A: The inhibition was -5.14% (inactive).

Q: For `COc1cccc(C2SCC(=O)N2c2cccc(C)c2)c1OC` (centres undefined), which inhibition is on record?
A: Its inhibition is 3.87% (inactive).

Q: How did the inhibition turn out when `Cn1c(N)c(C(=O)COC(=O)c2ccc3ccccc3c2)c(=O)n(C)c1=O` was run?
A: Its inhibition is 7.54% (inactive).

Q: With `COc1ccc(Cc2nnc(NC(=O)Cc3cccs3)s2)cc1` as the compound, how does the inhibition read?
A: The inhibition was 5.51% (inactive).

Q: Which inhibition does the source give for `CCOC(=O)c1ccc(NC(=S)N2CCN(c3ccccn3)CC2)cc1` here?
A: Its inhibition is -3.13% (inactive).

Q: For `CC(C)(Oc1ccc(Cl)cc1)C(=O)OCC(=O)NCCc1ccc(S(N)(=O)=O)cc1`, which inhibition is on record?
A: Its inhibition is 19% (inactive).

Q: For `CCOC(=O)N1CCN(C(=O)C(C)NC(=O)c2ccco2)CC1` (centres undefined), which inhibition is on record?
A: The inhibition was 47.5% (inactive).

Q: Which inhibition does the source give for `Cc1ccc(N2C(=O)C(NC(=O)c3c(F)cccc3F)(C(F)(F)F)C3=C2CC(C)(C)CC3=O)cc1` (centres undefined) here?
A: The inhibition was 11.2% (inactive).

Q: How did the inhibition turn out when `CC(Oc1ccccc1)C(=O)NN1Cc2ccccc2C1=N` (centres undefined) was run?
A: The inhibition was 59.1% (active).

Q: With `O=S(=O)(/N=C(/Nc1ccccn1)c1ccccc1)c1ccc(Cl)cc1` as the compound, how does the inhibition read?
A: Its inhibition is 2.67% (inactive).

Q: For `COC(=O)C1=C(C)N(C)C(C)=C(C(=O)OC)C1c1cccc(Br)c1`, which inhibition is on record?
A: The inhibition was -3.12% (inactive).

Q: `CC(=O)Nc1ccc(S(=O)(=O)N2CCC(N(C)CCC(C)C)CC2)cc1` was tested. Which inhibition did it give?
A: Its inhibition is -0.3% (inactive).

Q: For `COc1cccc(/C=C2/SC(=S)N(CC(=O)NC3C=CS(=O)(=O)C3)C2=O)c1` (centres undefined), which inhibition is on record?
A: The inhibition was -14% (inactive).

Q: With `Cn1cc(CCC(=O)N2CCCC(C(=O)c3ccc(C(C)(C)C)cc3)C2)cn1` (centres undefined) as the compound, how does the inhibition read?
A: The inhibition was 5.89% (inactive).

Q: `CC(NC(=O)C(=O)N/N=C/c1ccc(Cl)cc1)c1ccccc1` (centres undefined) was tested. Which inhibition did it give?
A: The inhibition was 6.57% (inactive).

Q: Which inhibition does the source give for `Cc1ccc(N(Cc2ccc(C(=O)Nc3ccccc3C(=O)NCc3ccco3)cc2)S(C)(=O)=O)cc1C` here?
A: Its inhibition is -0.75% (inactive).

Q: For `CC(=O)NC(C)c1nc2ccccc2n1Cc1ccccc1F` (centres undefined), which inhibition is on record?
A: Its inhibition is -8.31% (inactive).

Q: Which inhibition does the source give for `Cc1cc(C)c(-c2c(O)c3ccccc3n(C)c2=O)c(C)c1` here?
A: The inhibition was 3.35% (inactive).

Q: Which inhibition does the source give for `C=CC(=O)Nc1ccc(Nc2ccnc(Nc3ccc(N4CCN(C)CC4)cc3)n2)cc1` here?
A: The inhibition was 55.9% (active).

Q: How did the inhibition turn out when `COc1ccc(C2NC(=O)c3ccccc3N2)cc1` (centres undefined) was run?
A: The inhibition was 26.1% (inactive).

Q: `Cc1noc(C)c1CSc1nnc2ccc3ccccc3n12` was tested. Which inhibition did it give?
A: Its inhibition is -1.44% (inactive).

Q: How did the inhibition turn out when `Cc1ccc(-c2cccc([C@H]3[C@@H]4C=CC[C@@H](C)[C@@H]4C(=O)N3Cc3ccccc3)c2)cc1` was run?
A: The inhibition was -6.59% (inactive).

Q: How did the inhibition turn out when `O=C(CSc1nnc(COc2ccc(Cl)cc2)n1Cc1ccco1)N1CCNC1=O` was run?
A: The inhibition was -11.3% (inactive).

Q: Which inhibition does the source give for `Cc1cc(C)cc(Oc2nc3c(C)cccn3c(=O)c2/C=C(\C#N)C(=O)NC2CCS(=O)(=O)C2)c1` (centres undefined) here?
A: Its inhibition is 77.2% (active).

Q: With `Cc1cccc(NC(=S)NC(=O)c2ccc(Br)o2)c1` as the compound, how does the inhibition read?
A: Its inhibition is 61.8% (active).

Q: Which inhibition does the source give for `CC(C)(C)OC(=O)N1CCC(NC(=O)c2[nH]cnc2C(=O)N[C@@H](Cc2ccccc2)C(=O)OCc2ccccc2)CC1` here?
A: Its inhibition is 9.22% (inactive).

Q: Which inhibition does the source give for `CC(C)c1ccc(NC(=S)NC2CC3C=CC2C3)cc1` (centres undefined) here?
A: The inhibition was -12.9% (inactive).

Q: `COc1ccc(CNCCCn2cnc3c(OCc4ccccc4)ncnc32)cc1` was tested. Which inhibition did it give?
A: Its inhibition is 3.96% (inactive).

Q: Which inhibition does the source give for `O=C(C1CCCO1)N1CCN(S(=O)(=O)c2ccc(Br)cc2)CC1` (centres undefined) here?
A: The inhibition was 54.4% (active).

Q: With `CCc1cccc2c(C=C(C#N)C#N)cn(CC(=O)N3CCCCC3)c12` as the compound, how does the inhibition read?
A: The inhibition was 9.35% (inactive).

Q: For `CCOc1ccccc1-c1cc(C(=O)N/N=C(\C)c2cccnc2)c2ccccc2n1`, which inhibition is on record?
A: The inhibition was -0.49% (inactive).

Q: Which inhibition does the source give for `COc1ccc(C(C)(C)C)cc1NC(=O)CCN1C(=O)C2CCCCC2C1=O` (centres undefined) here?
A: Its inhibition is 4.94% (inactive).

Q: For `Cc1cccc(Nc2ccccc2C(=O)NCc2ccco2)c1C`, which inhibition is on record?
A: The inhibition was 99.8% (active).

Q: Which inhibition does the source give for `COCC(C)OC(=O)c1c(N)n(CCCN2CCOCC2)c2nc3ccccc3nc12` (centres undefined) here?
A: Its inhibition is -8.22% (inactive).

Q: For `O=C(NC1=CC(=O)c2ccccc2C1=O)c1ccccc1`, which inhibition is on record?
A: The inhibition was 19.2% (inactive).

Q: With `COc1ccc(Cc2nnc(SCC(=O)c3cccc([N+](=O)[O-])c3)n2C)cc1` as the compound, how does the inhibition read?
A: Its inhibition is 7.36% (inactive).

Q: Which inhibition does the source give for `CC(NC(=O)c1cc2cc(Cl)ccc2oc1=N)c1ccccc1` (centres undefined) here?
A: The inhibition was 56% (active).

Q: Which inhibition does the source give for `CC(C)[C@H](NC(=O)N1CCn2c1nc1ccccc12)C(=O)NC1CC1` here?
A: Its inhibition is 35.9% (inactive).

Q: For `Cc1ccc(S(=O)(=O)N2CCN(C(=O)Cn3c(=O)cnc4ccccc43)CC2)c(C)c1`, which inhibition is on record?
A: The inhibition was -13.3% (inactive).

Q: For `CC(C)(C)c1ccc(C(=O)NCCn2c(N)c(C#N)c3nc4ccccc4nc32)cc1`, which inhibition is on record?
A: The inhibition was 94.7% (active).

Q: Which inhibition does the source give for `CCOc1ccc(-n2c(SCC(N)=O)nnc2-c2ccco2)cc1` here?
A: The inhibition was -5.91% (inactive).

Q: `CCC(C)NC(=O)c1nn(C)c(=O)c2ccccc12` (centres undefined) was tested. Which inhibition did it give?
A: Its inhibition is -22% (inactive).

Q: Which inhibition does the source give for `Cc1ccc(C)c(Cn2cnc3c(oc4ccccc43)c2=O)c1` here?
A: The inhibition was 29.7% (inactive).

Q: Which inhibition does the source give for `Cc1ccc(S(=O)(=O)/N=C(/Nc2ccccn2)c2ccc(Cl)cc2)cc1` here?
A: Its inhibition is 70.7% (active).

Q: How did the inhibition turn out when `Cc1cccc(NC(=O)C2CCCN(C(=O)Nc3ccc(F)cc3)C2)c1C` (centres undefined) was run?
A: Its inhibition is 25% (inactive).

Q: `NS(=O)(=O)c1ccc2nc(NC(=O)CS(=O)(=O)c3ccc(F)cc3)sc2c1` was tested. Which inhibition did it give?
A: The inhibition was 3.77% (inactive).

Q: For `Cn1ccsc1=NC(=O)c1cc(S(=O)(=O)N2CCOCC2)ccc1Cl`, which inhibition is on record?
A: Its inhibition is -5.18% (inactive).

Q: For `Cc1cccn2c(=O)c(/C=C(\C#N)S(=O)(=O)c3ccc(Cl)cc3)c(N3CCC(C(N)=O)CC3)nc12`, which inhibition is on record?
A: The inhibition was 3.53% (inactive).

Q: For `COc1cc(Cl)ccc1OCc1cc(C(=O)N(C)CCc2c(C)n[nH]c2C)no1`, which inhibition is on record?
A: The inhibition was -14.3% (inactive).

From PubChem BioAssay AID504490 (NMMLSC, 2011)
